# Assay outcomes from PubChem BioAssay.
# Autophagy HCS: modulators of autophagy. MEF GFP-LC3 puncta imaging; test concentration mostly 10 µM. calls only at 10 µM (by protocol). actives 0.98% (n = 190,000);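 active means percentage of spot-positive cells more than 3 SD above its plate mean, without a fluorescence outlier flag or 80% toxicity; inconclusive means no clear call, values can overlap the other calls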;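 further: spot-positive cell cutoff set from DMSO-treated cells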
# HKDC1 inhibitor: inhibitors of human hexokinase HKDC1; inhibition, % at 20 µM; recombinant HKDC1, G6PDH/diaphorase resazurin coupled fluorescence; actives 0.16% (n = 340,000);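 active means inhibition above about 35% when tested at 20 µM, limit read from the data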;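 further: plate controls were DMSO wells with enzyme for no effect and DMSO wells lacking enzyme for full effect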
#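 Test system: recombinant HKDC1 (HK5) hexokinase enzyme, produced in-house; Amount: enzyme 5 µg/mL final; Buffer or medium: Tris pH 8.0 buffer with MgCl2, Tween-20, BSA, BME; Reagent: glucose and ATP substrates; Doses: 20 µM test compound, 1% DMSO; Incubation: 90 min reaction incubation at room temperature, dark; Detection: resorufin fluorescence at 613 nm.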
# Tb hexokinase: blocks Trypanosoma brucei hexokinase 1 activity. recombinant TbHK1, G6PDH-coupled NADH A340. inhibition, % at 10 µM. actives 0.11% (n = 220,000). AID 1430;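 active means inhibition of 50% or more in the single-dose primary screen; inactive means inhibition below 50%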
# HSV replic up: increases HSV replication in cells; actives 0.005% (n = 220,000); maximum fold increase; HSV replication augmentation in cells, fold increase; in the data active means maximum fold increase above about 1.5; inconclusive means no clear call, values can overlap the other calls; tested in PC3 cells
# Dynein transport: dynein cargo transport inhibition; AID 1381; actives 0.47% (n = 220,000); 3617.4 mouse cells, GR-EGFP nuclear translocation imaging; test concentration mostly 20 µM; stimulated with dexamethasone, 1 µM; hits give low values; z-score, hits read low;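 active means plate z-score of nuclear minus cytoplasmic receptor signal below a set negative limit, without overly bright fluorescence or cell loss, cut at about -3.5 in these data, passing the limit was not always enough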;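 further: z-score of nuclear minus cytoplasmic ring GR-EGFP intensity difference per well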
#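 medium = tetracycline-free induction medium containing charcoal-stripped FBS | probe or stimulus = dexamethasone, 1.0 µM final | timing = 48 h induction, then 1 h compound, then 30 min agonist, 37 °C | detection = automated 10x imaging of fixed Hoechst-stained cells | read-out basis = nuclear versus cytoplasmic GR-EGFP signal, averaged per well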
# PERK inhibitor: blocks human PERK kinase. CHO PERK-DD fusion, SEAP luminescence translation reporter. Q9NZJ5. inhibition, % at 5.6 µM. actives 0.17% (n = 220,000);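 active means inhibition above the mean inhibition of all tested compounds plus 3 SD, set separately per screening campaign, cut at about 2.9% in these data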;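 further: PERK kinase domain activated by AP20187 dimerizer at 100 nM; 0% = DMSO with dimerizer and 100% = rapamycin at 8.4 µM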
# Target sequence (Q9NZJ5 whole entry, looked up, the tested form may be a part): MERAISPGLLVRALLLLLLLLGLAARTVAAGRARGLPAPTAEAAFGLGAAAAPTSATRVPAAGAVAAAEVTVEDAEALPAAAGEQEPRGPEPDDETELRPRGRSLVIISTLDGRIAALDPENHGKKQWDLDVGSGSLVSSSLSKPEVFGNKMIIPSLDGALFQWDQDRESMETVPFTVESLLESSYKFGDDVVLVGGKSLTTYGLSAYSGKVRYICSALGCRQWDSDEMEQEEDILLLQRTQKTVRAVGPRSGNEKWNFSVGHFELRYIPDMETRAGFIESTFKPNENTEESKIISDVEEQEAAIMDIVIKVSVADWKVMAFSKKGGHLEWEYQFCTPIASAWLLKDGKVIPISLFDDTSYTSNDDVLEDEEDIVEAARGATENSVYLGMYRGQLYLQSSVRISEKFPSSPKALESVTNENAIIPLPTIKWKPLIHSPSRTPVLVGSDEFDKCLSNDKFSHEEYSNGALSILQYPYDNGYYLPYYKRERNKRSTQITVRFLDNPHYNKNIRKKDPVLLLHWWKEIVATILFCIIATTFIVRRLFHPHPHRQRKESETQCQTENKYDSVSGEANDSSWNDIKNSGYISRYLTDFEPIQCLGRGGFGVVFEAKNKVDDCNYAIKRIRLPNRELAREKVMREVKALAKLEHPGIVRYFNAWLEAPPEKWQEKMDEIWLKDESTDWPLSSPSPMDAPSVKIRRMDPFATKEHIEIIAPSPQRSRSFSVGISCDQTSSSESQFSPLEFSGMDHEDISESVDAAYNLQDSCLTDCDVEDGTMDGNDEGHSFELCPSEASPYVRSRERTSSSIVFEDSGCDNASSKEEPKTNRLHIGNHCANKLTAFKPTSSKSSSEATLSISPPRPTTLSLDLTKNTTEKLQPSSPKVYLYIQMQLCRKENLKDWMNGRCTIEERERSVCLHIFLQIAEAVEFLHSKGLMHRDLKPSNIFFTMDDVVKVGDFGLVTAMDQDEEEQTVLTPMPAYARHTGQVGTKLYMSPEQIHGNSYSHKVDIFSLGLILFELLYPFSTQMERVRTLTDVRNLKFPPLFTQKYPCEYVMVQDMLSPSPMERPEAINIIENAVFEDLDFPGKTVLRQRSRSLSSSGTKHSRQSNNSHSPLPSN
# * hit, by the source's call; i = inactive; ? = inconclusive; . = no result shown; + = active, no number. In the library only some 1.2% were active in any assay of this set; here they are far more common.
SMILES,Autophagy HCS,HKDC1 inhibitor,Tb hexokinase,HSV replic up,Dynein transport,PERK inhibitor
COc1ccc(-c2ccc(C#N)c(SCC(=O)Nc3sc4c(c3C#N)CCC4)n2)cc1OC,+,4.4,-28.7,i,-0.0782,-1.2
CN(C)S(=O)(=O)c1ccc(N2CCCC2)c(C(=O)NC2CCC(O)CC2)c1 (configuration not stated),.,-4.8,.,.,.,.
CCOC(=O)Cn1cc(C#N)c2cccc(CC)c21,i,-4.9,-0.5,i,-0.0602,3.3*
N#C/C(=C\c1cn(Cc2ccc(F)cc2)c2ccccc12)C(=O)NCc1ccco1,+,-7.5,-2.9,i,-0.263,0.5
COCCCN=C1NN=C(c2cc(C)n(Cc3ccccc3Cl)c2C)CS1,+,-2.1,-8.5,i,0.1,-0.4
NS(=O)(=O)c1ccc(CCNC(=O)c2cccc(OC(F)F)c2)cc1,+,-5.4,-3.6,i,-0.412,0.8
O=C(NCC1CCCC(CNC(=O)Nc2ccc(Cl)cn2)C1)Nc1ccc(Cl)cn1 (configuration not stated),.,1.7,.,.,.,.
CCCCCCOC(=O)C(C#N)c1nc2ccccc2nc1N1CCOCC1 (configuration not stated),i,0.4,-3.2,i,0.036,0.0
c1cc(N2CCCCC2)nc(N2CCCCC2)n1,.,-9.2,.,.,.,.
COC(=O)Cc1[nH]n(-c2nc3ccccc3s2)c(=O)c1C(C)=O,i,2.7,-10.3,i,-0.822,0.0
CC1(C)Oc2ccc(C(=O)NC3CCCC3)cc2N(CC(=O)N2CCOCC2)C1=O,+,0.8,4.0,i,-0.165,-0.4
CCOC(=O)c1c(C)[nH]c(C)c1S(=O)(=O)NCCN1CCN(c2ccccc2F)CC1,.,-3.9,.,.,.,.
O=c1[nH]c2cnn(-c3ccccc3)c2c(=O)n1O,.,1.4,.,.,.,.
CCOC(=O)/C=c1\s/c(=C\c2ccc3cc(OC)ccc3c2)c(=O)n1CC(=O)NCc1ccc2c(c1)OCO2,+,1.1,-6.2,i,-0.535,0.8
O=C(O)CSCCC(=O)Nc1ccc(F)cc1,+,2.5,-0.2,i,0.328,-0.7
COc1ccc2c3c1OC1CC(O)C=CC31CCN(C)C2 (configuration not stated),.,-4.7,-0.7,i,0.453,3.1*
NS(=O)(=O)c1ccc(NC(=O)COc2cccc3ccccc23)cc1,.,7.7,.,.,.,.
CC(C)OC(=O)C1Cc2ccccc2CN1S(=O)(=O)c1cccs1 (configuration not stated),.,-1.9,.,.,.,.
CC(C)(C)[C@H]1COC(=O)CC/C=C\C[C@@H](CC(=O)N(CCO)Cc2ccccc2)C(=O)N1,.,-10.1,.,.,.,.
CCN(CC)C(=O)c1[nH]cnc1C(=O)N[C@H](C)c1ccccc1,.,-2.0,.,.,.,.
CN(C(=O)CSc1nc2ccccc2[nH]1)C1CCS(=O)(=O)C1 (configuration not stated),.,-2.8,.,.,.,.
Cc1ccc(S(=O)(=O)/N=S(\C)CC2CC2(Cl)Cl)cc1 (configuration not stated),i,-11.8,-6.7,i,-0.504,0.2
O=C(O)c1ccccc1N=Nc1c(O)[nH]c2ccc([N+](=O)[O-])cc12,.,37.1*,.,.,.,.
COc1ccccc1C(=O)COC(=O)/C(=C/c1ccccc1)NC(C)=O,.,-1.3,.,.,.,.
CCOc1ccc(S(=O)(=O)NCCC(=O)NCC(c2ccco2)N2CCCCC2)cc1 (configuration not stated),.,-5.5,.,.,.,.
SMILES,Autophagy HCS,HKDC1 inhibitor,Tb hexokinase,HSV replic up,Dynein transport,PERK inhibitor
O=C(CS(=O)(=O)Cc1ccccc1)Nc1nc2ccccc2s1,i,-1.4,1.6,i,-0.176,-0.7
CCN1C(=O)/C(=C\c2nc3ccccc3c(=O)n2CC)c2ccccc21,+,2.2,-4.4,i,-0.351,-1.7
c1ccc(-n2cnnc2SCc2nc3ccccc3s2)cc1,+,-0.8,-0.6,i,-0.403,0.8
COc1ccc(NC(=S)NC(NC(=O)c2ccc(Cl)cc2Cl)C(Cl)(Cl)Cl)c([N+](=O)[O-])c1 (configuration not stated),+,-0.6,-3.5,i,-0.598,-0.6
CCCCOc1ccc(C(=O)NCC(=O)NC2CCCCC2)cc1,.,-0.2,.,.,.,.
Cc1ccc(S(=O)(=O)N2CCC(C(=O)N3CCC[C@H]3C(=O)NCc3ccco3)CC2)cc1,+,-3.6,3.3,i,0.212,-0.5
CC1=C2C3OC(=O)C(C)C3CCC2(C)C=CC1=NO (configuration not stated),.,-3.7,.,.,.,.
CN1CCN(CC(=O)Nc2c(C(=O)c3ccccc3)oc3ccccc23)CC1,.,-5.1,.,.,.,.
CCn1c(/C=C2/C(=O)N(C)c3ccccc32)nc2ccccc2c1=O,i,4.0,-16.0,i,-0.646,-0.1
O=C(CC12CC3CC(CC(Br)(C3)C1)C2)OCCN1CCCCC1,+,0.4,5.9,i,0.643,-0.4
O=C(N/N=C/c1ccncc1)c1ccccc1,i,-7.7,1.2,i,0.0499,3.6*
CC(=NNc1nc2ccccc2s1)c1ccncn1,.,-5.0,.,.,.,.
CCOC(=O)Cc1csc(N/N=C\c2ccc(N(C)C)cc2)n1,.,2.7,.,.,.,.
Cc1cc(NC(=O)CSc2nnc(C3COc4ccccc4O3)n2N)no1 (configuration not stated),.,-9.1,1.0,i,-0.777,2.8
FC(F)(F)c1ccccc1NC(=S)NC1CCN(Cc2ccccc2)CC1,+,-4.0,1.6,i,0.0298,-1.0
O=C(Cn1cnc2cc([N+](=O)[O-])ccc2c1=O)Nc1ccc(Br)cc1,.,0.9,-7.9,i,0.144,1.7
COc1cc(-c2nnc3n2N=C(c2ccccc2)CS3)cc(OC)c1OC,+,13.3,-8.7,i,0.137,-0.8
O=C(NNC(=O)C1CCCN(S(=O)(=O)c2ccc3ccccc3c2)C1)C1CC1 (configuration not stated),i,-9.3,-0.8,i,-0.63,4.3*
COc1ccc(-c2cc(-c3ccc(OC)cc3)nc(-c3ccc4c(c3)NC(=O)CO4)c2)cc1,+,-5.4,-27.7,i,-0.416,0.8
CCN1/C(=C2\OC(=S)N(C)C2=O)Sc2ccccc21,+,-0.8,-8.7,.,0.678,-0.4
COC(=O)c1c(NC(=O)CC2Nc3ccccc3NC2=O)sc(C)c1C (configuration not stated),+,-8.6,-6.3,i,-0.529,-0.3
O=C(CCCN1C(=O)c2ccccc2C1=O)Nc1nncs1,i,-5.6,7.6,i,-1,1.6
CCN(CC)CCCNc1nc2cc(OC)c(OC)cc2c2nc(-c3cccnc3)nn12,i,3.8,-21.2,i,0.192,-1.6
O=C(NCC1CCCO1)c1cc2c(s1)CS(=O)(=O)C2 (configuration not stated),+,-5.0,4.7,i,0.206,-0.7
O=c1c2c([N+](=O)[O-])cc([N+](=O)[O-])cc2sn1-c1ccc(Br)cc1,i,7.5,92.0*,i,-0.876,0.6
